Data on four compounds can be found in ChEMBL document CHEMBL4190213, “Naphthoquinones of Sinningia reitzii and Anti-inflammatory/Antinociceptive Activities of 8-Hydroxydehydrodunnione” (J Nat Prod, 2017).

Each structure is given as a SMILES string. Calls of active or inactive are those of the source.

In series [1] the test system is Mus musculus. Briefly: Antiinflammatory activity in Swiss mouse assessed as inhibition of carrageenan-induced paw edema administered as intraplantar injection pretreated for 1 hr followed by carrageenan challenge measured after 1 to 4 hrs. It counts as functional, organism-based. The method in brief:
(§1)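 Male Swiss mice, 25−35 g, given an intraplantar pretreatment in 0.1% Tween 20 vehicle. The right hind paw then received carrageenan, 300 μg in 50 μL sterile 0.9% saline, given subcutaneously; the contralateral paw received saline only. Paw thickness was read by digital micrometer 1 h before and 1, 2 and 4 h after carrageenan. The result is the thickness difference in μm; mean ± SEM, 5−8 animals.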
(In general: In the carrageenan paw model, swelling and tenderness develop within hours.)

For series [2], the system named is Mus musculus. Briefly: Antinociceptive activity in carrageenan-induced Swiss mouse model of mechanical hyperalgesia administered as intraplantar injection pretreated for 15 mins followed by carrageenan challenge after 3 hrs by Von Frey filament assay. It counts as functional, organism-based. The method in brief: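 Male Swiss mice were acclimatized 1 h on a wire mesh platform and given a basal von Frey up-and-down test (six measurements, 50% withdrawal threshold). Intraplantar treatment followed, 5−50 pg into the right paw, vehicle 0.1% Tween 20 in saline, 20 μL. After 15 min, carrageenan 300 μg/paw in 20 μL went into the right hindpaw. The threshold was remeasured at 3 h; mean ± SEM, 5−8 animals.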

Series [3] has as its system Mus musculus. Briefly: Antinociceptive activity in PGE2-induced Swiss mouse model of mechanical hyperalgesia at 15 pg/paw administered as intraplantar injection pretreated for 15 mins followed by PGE2 challenge after 3 hrs by Von Frey filament assay. Type of series: functional, organism-based. The method in brief: (§2)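 Male Swiss mice received intraplantar pretreatment, vehicle 20 μL of 0.1% Tween 20. After 15 min the right paw was injected with PGE2 (100 ng/paw), dopamine (3 μg/paw) or dbcAMP (5 μg/paw). The 50% mechanical withdrawal threshold was measured by von Frey filaments, up-and-down method, before injection and 3 h after the stimulus; mean ± SEM, 5−8 animals.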

In series [4] the test system is Mus musculus. Briefly: Antinociceptive activity in dopamine-induced Swiss mouse model of mechanical hyperalgesia at 15 pg/paw administered as intraplantar injection pretreated for 15 mins followed by dopamine challenge after 3 hrs by Von Frey filament assay. It counts as functional, organism-based. The method in brief: as §2
Series [5] has as its system Mus musculus. Briefly: Antinociceptive activity in dibutyryl cyclic AMP-induced Swiss mouse model of mechanical hyperalgesia at 15 pg/paw administered as intraplantar injection pretreated for 15 mins followed by dibutyryl cyclic AMP challenge after 3 hrs by Von Frey filament assay. Type of series: functional, organism-based. The method in brief:
as §2

In series [6] the test system is Mus musculus. Briefly: Toxicity in Swiss mouse assessed as motor impairment at 15 pg/paw administered as intraplantar injection incubated for 3 hrs measured for 180 secs by rotarod test. It counts as organism-based. The settings on record: in vivo, other. An outline of the steps: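 Male Swiss mice were preselected for staying at least 60 s on a Rotarod at 22 rpm (one of three trials). They received intraplantar treatment (vehicle 20 μL of 0.1% Tween 20) and were tested on the Rotarod 3 h later for 180 s; mean ± SEM, n = 6.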
(In the rotarod test animals must keep their balance on a rotating rod.)

The species entered for series [7] is Mus musculus. Briefly: Antinociceptive activity in Swiss mouse assessed as increase in thermal-stimulus induced paw withdrawal or licking latency at 15 pg/paw after 3 hrs by hot plate method. Type of series: functional, organism-based. An outline of the steps:
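Male Swiss mice were preselected for a basal latency of 7−15 s on a 55 °C metal platform. They then received intraplantar treatment (vehicle 20 μL of 0.1% Tween 20) and were re-exposed at 3 h. The end point was paw withdrawal or licking, cutoff 30 s. Data are %MPE = (post − basal)/(cutoff − basal) × 100; mean ± SEM, n = 6.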
(In general: Hot-plate and tail-flick tests time the reaction to a heat stimulus.)

Series [8] deals with Mus musculus. Briefly: Toxicity in Swiss mouse assessed as motor impairment at 5 mg/kg, sc incubated for 15 mins measured for 180 secs by rotarod test. Type of series: organism-based. The note with it: in vivo, 0.05 h. An outline of the steps: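 Male Swiss mice (25−35 g) were preselected for staying at least 60 s on a Rotarod at 22 rpm (one of three trials). Diazepam was given at 5.0 mg/kg s.c. as the positive control. Local intraplantar treatments (15 pg/paw, or 20 μL vehicle of 0.1% Tween 20) were tested 3 h later. The Rotarod task lasted 180 s, n = 6.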

Series [9] deals with Mus musculus. Briefly: Antiinflammatory activity in Swiss mouse assessed as inhibition of carrageenan-induced paw edema 30 ng/paw administered as intraplantar injection pretreated for 1 hr followed by carrageenan challenge measured after 1 to 4 hrs. It counts as functional, organism-based. An outline of the steps:
as §1

Series [10] deals with Mus musculus. Briefly: Antinociceptive activity in PGE2-induced Swiss mouse model of mechanical hyperalgesia at 320 ng/paw administered as intraplantar injection pretreated for 15 mins followed by PGE2 challenge after 3 hrs by Von Frey filament assay. It counts as functional, organism-based. An outline of the steps: as §2
The test system of series [11] is Mus musculus. Briefly: Antinociceptive activity in dopamine-induced Swiss mouse model of mechanical hyperalgesia at 320 ng/paw administered as intraplantar injection pretreated for 15 mins followed by dopamine challenge after 3 hrs by Von Frey filament assay. It counts as functional, organism-based. An outline of the steps:
as §2

For series [12], the system named is Mus musculus. Briefly: Antinociceptive activity in dibutyryl cyclic AMP-induced Swiss mouse model of mechanical hyperalgesia at 320 ng/paw administered as intraplantar injection pretreated for 15 mins followed by dibutyryl cyclic AMP challenge after 3 hrs by Von Frey filament assay. It counts as functional, organism-based. The method in brief:
as §2

As to `C=C1OC2=C(C(=O)C(=O)c3c(O)cccc32)C1(C)C`, in the series on Mus musculus [1], the inhibition result was “Dose-dependent effect”. Also, the Activity entry in the series on Mus musculus [2] is “Dose-dependent effect”; with Mus musculus [6], “Non-Toxic”. Also, the outcome in the series on Mus musculus [3] and with Mus musculus [4] was Active. In addition, the outcome in the series with Mus musculus [5] and in the series listed under Mus musculus [7] was inactive.
For `CN1C(=O)CN=C(c2ccccc2)c2cc(Cl)ccc21` [DIAZEPAM], in the series on Mus musculus [8], the Activity result is given as “Toxic”.
In the case of `C[C@@H]1C[C@H]2[C@@H]3CCC4=CC(=O)C=C[C@]4(C)[C@@]3(F)[C@@H](O)C[C@]2(C)[C@@]1(O)C(=O)CO`, the inhibition result in the series on Mus musculus [9] is “Active”.
With `Cc1c(N(C)CS(=O)(=O)O)c(=O)n(-c2ccccc2)n1C`, the outcome in the series on Mus musculus [10], with Mus musculus [11] and in the series with Mus musculus [12] was Active.
